Measurements published in ChEMBL document CHEMBL4325877, “Synthesis of novel benzbromarone derivatives designed to avoid metabolic activation” (Bioorg Med Chem Lett, 2018).

Assays:
[1] = system: Hepatocyte; assay: Cytotoxicity in hepatocytes isolated from CYP activator dexamethasone-treated C57BL/6J mouse at 5 uM after 18 hrs by LDH assay relative to control; format: ADME, cell-based
Method in brief: (§1)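 Hepatocytes from mice pretreated with dexamethasone to induce CYP enzymes; compounds at 1 or 5 µM. Cytotoxicity read as LDH release after drug exposure (text gives 16 hr, legend 18 hr). Values are averages of duplicate experiments.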

[2] = Toxicity in liver microsomes isolated from CYP activator dexamethasone-treated Sprague-Dawley rat assessed as induction of mitochondrial permeability transition by measuring mitochondrial swelling at 50 uM measured after 30 mins in presence of NADPH; parameters: species or system Microsome; conditions: 0.5 h
Method in brief: (§2)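 Compound (50 µM) incubated with dexamethasone-treated rat liver microsomes at 37 °C, with or without NADPH, for 30 min. Isolated mitochondrial fraction then added. Swelling followed as absorbance change at 540 nm over time, and area over the curve integrated as the MPT index. Mean ± SD, n = 3.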

[3] = target: T1, Solute carrier family 22 member 12 (Homo sapiens, UniProt Q96S37); assay: Inhibition of human URAT1 expressed in HEK293 cells assessed as inhibition of [14C]-urate uptake at 10 uM after 2 mins by beta-scintillation counting analysis; format: cell-based; conditions: hek293, 2 min
T1 sequence (Q96S37 whole entry): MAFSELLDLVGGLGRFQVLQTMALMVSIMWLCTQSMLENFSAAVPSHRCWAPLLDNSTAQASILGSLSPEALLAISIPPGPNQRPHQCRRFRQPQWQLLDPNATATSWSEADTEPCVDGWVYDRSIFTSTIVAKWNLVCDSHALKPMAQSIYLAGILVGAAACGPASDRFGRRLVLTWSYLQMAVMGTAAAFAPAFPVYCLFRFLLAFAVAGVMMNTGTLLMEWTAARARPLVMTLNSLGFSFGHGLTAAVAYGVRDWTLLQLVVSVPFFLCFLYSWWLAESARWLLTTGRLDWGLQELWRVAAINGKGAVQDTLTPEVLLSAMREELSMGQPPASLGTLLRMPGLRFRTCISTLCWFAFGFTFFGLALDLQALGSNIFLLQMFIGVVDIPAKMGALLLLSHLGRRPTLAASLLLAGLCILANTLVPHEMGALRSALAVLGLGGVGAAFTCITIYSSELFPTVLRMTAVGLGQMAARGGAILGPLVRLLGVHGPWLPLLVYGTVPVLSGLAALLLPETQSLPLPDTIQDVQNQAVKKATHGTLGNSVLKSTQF
Method in brief: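 HEK cells overexpressing hURAT1; uric acid uptake measured in presence of compound at 10 µM. Uptake expressed as percent of vehicle control (0.5% DMSO, no inhibitor). Mean ± SD, n = 4.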

[4] = Toxicity in liver microsomes isolated from CYP activator dexamethasone-treated Sprague-Dawley rat assessed as induction of mitochondrial permeability transition by measuring mitochondrial swelling at 50 uM measured after 30 mins in absence of NADPH; parameters: species or system Microsome; conditions: 0.5 h; method in brief: as §2
[5] = system: Hepatocyte; assay: Cytotoxicity in hepatocytes isolated from CYP activator dexamethasone-treated C57BL/6J mouse after 18 hrs by LDH assay relative to control; format: ADME, cell-based; method in brief: as §1
[6] = target: T2, URAT1 (SLC22A12) (Homo sapiens, UniProt Q96S37); assay: Inhibition of human URAT1 expressed in HEK293 cells assessed as [14C]-urate uptake at 10 uM after 2 mins by beta-scintillation counting analysis relative to control; format: cell-based; parameters: scale not given: the % may be the effect or the level left; conditions: HEK293 cells expressing human URAT1, probe [14C]-urate, read-out: Activity
T2 sequence (Q96S37 whole entry): T1 sequence (Q96S37 whole entry)

[7] = system: Hepatocyte; assay: Cytotoxicity in hepatocytes isolated from CYP activator dexamethasone-treated C57BL/6J mouse at 1 uM after 18 hrs by LDH assay relative to control; format: ADME, cell-based; method in brief: as §1

| Structure (SMILES) | inhibition (INH) [3] | activity at 2 min, 10 µM [6] [%] | Activity [1] [%] | Activity [2] | Activity [4] | Activity [5] | Activity [7] [%] |
| --- | --- | --- | --- | --- | --- | --- | --- |
| CCc1oc2ccccc2c1C(=O)c1cccc(O)c1Br | Active | – | < 16 | Non-Toxic | Non-Toxic | – | – |
| CCc1oc2ccccc2c1C(=O)c1cc(Br)c(O)c(Br)c1 [BENZBROMARONE] | – | < 10 | 52 | Toxic | Non-Toxic | Dose-dependent effect | 27 |
| CCc1oc2ccccc2c1C(=O)c1cc(O)ccc1Br | Active | – | < 16 | Non-Toxic | Non-Toxic | – | – |

The next lines start with results.

| inhibition (INH) [3] | activity at 2 min, 10 µM [6] [%] | Structure (SMILES) | Activity [1] [%] | Activity [2] | Activity [4] | Activity [5] | Activity [7] [%] |
| --- | --- | --- | --- | --- | --- | --- | --- |
| Active | – | CCc1oc2ccccc2c1C(=O)c1ccc(Br)c(O)c1 | < 16 | Non-Toxic | Non-Toxic | – | – |
| Active | – | CCc1oc2ccccc2c1C(=O)c1cc(O)cc(Br)c1 | < 16 | Non-Toxic | Non-Toxic | – | – |
| Active | – | CCc1oc2ccccc2c1C(=O)c1cc(O)c(Br)cc1Br | < 16 | Non-Toxic | Non-Toxic | – | – |
| Active | – | CCc1oc2ccccc2c1C(=O)c1ccc(Br)c(O)c1Br | < 16 | Non-Toxic | Non-Toxic | – | – |
